Assay outcomes as filed in PubChem BioAssay.
HUVEC inhibit – blocks proliferation of human endothelial cells | HUVEC proliferation, CellTiter-Glo luminescence, 72 h; active compounds read low | AID 648 | viability, % at 10 µM (by protocol) | 1.1% of 86,000 active;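 active = viability at or below 30%; inactive = viability above 30%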;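 note: 100% = median luminescence of DMSO-only cell control wells on each plate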
bCat KO growth – beta-catenin-lacking colon tumor cell growth suppression. HCT116 beta-catenin knockout viability, CellTiter-Glo, 60 h; active compounds read low. 1.5% of 140,000 active. viability, % at 10 µM. AID 818;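 active = viability at or under a set limit, the compound median less 4 SD, cut at about 6% in these data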;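 note: 0% = Hyamine 1622 control at 20 µM and 100% = untreated cell control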
PTEN del growth – growth suppressors of cells with PTEN tumor suppressor deletion; HCT116 PTEN-null viability, CellTiter-Glo, 60 h; active compounds read low; viability, % at 10 µM; 1.2% of 140,000 active;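 active = viability at or below a set limit, 4 SD under the median of all tested compounds, cut at about 3.7% in these data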;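 note: PTEN knockout HCT116 line with beta catenin targeted HCT116 as companion control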
Lung fibro prol – blocks proliferation of human lung fibroblasts; LL 47 human lung fibroblast viability, ATP luminescence; active compounds read low; viability, % at 10 µM; 1.1% of 85,000 active; AID 719;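 active = viability at or below 50% in the single dose screen; inactive = viability above 50%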;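 note: compound exposure lasted 72 h before the ATP readout; 100% = median luminescence of untreated cell-only wells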
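Test system: LL 47 human lung fibroblasts / Quantity: 1,150 cells in each well / Medium: IMEM growth medium with 15% fetal bovine serum / Incubation: 72 h compound exposure at 37 °C after overnight plating / Detection: CellTiter-Glo luminescence measuring cellular ATP / Read-out: % viability versus median cells-only luminescence / Benchmarks: cell-only wells, no compound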
H69AR inhibit – blocks growth of human H69AR lung tumor cells. viability, % at 10 µM. H69AR lung tumor viability, ATP luminescence, 72 h; active compounds read low. 6% of 85,000 active;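 active = viability at or below 40%; inactive = viability above 40%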;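 note: multidrug resistant small cell line overexpressing MRP-1 efflux transporter; 100% = mean luminescence of untreated control wells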
* marks the source's active call; other numbers are inactive results; . = no result given. The sample as a whole holds a higher share of hits than the screen did.

SMILES	HUVEC inhibit	bCat KO growth	PTEN del growth	Lung fibro prol	H69AR inhibit
CCOC(=O)c1cc(CC)sc1NC(=O)CC1Sc2ccc(C(F)(F)F)cc2NC1=O (stereo not drawn)	.	92	101	.	.
CCOC(=O)c1c(C)[nH]c(C(=O)OC/C(O)=C(\C#N)c2nc3ccccc3[nH]2)c1C	9.2*	87	79	112	57
CC(=O)N1CCc2c(sc(NC(=O)c3ccc4c(c3)OCCO4)c2C#N)C1	63	24	29	55	24*
CC(NC(=O)CN(c1cccc(C(F)(F)F)c1)S(=O)(=O)c1ccc(Cl)c([N+](=O)[O-])c1)c1ccccc1 (stereo not drawn)	.	5.8*	20	.	.
CCN1CCN(C2=C(Cl)C(=O)N(Cc3ccccc3)C2=O)CC1	93	77	88	95	47
COc1ccccc1NC(=O)N(Cc1ccccc1)C1=NCC(C)S1 (stereo not drawn)	75	90	87	94	96
Cc1cc(NCCCn2ccnc2)n2nc(C)c(-c3ccccc3)c2n1	72	84	90	93	41
Cc1ccccc1NC(NC(=O)c1cccs1)C(Cl)(Cl)Cl (stereo not drawn)	.	79	69	.	.
O=c1cc(N2CCC(Cc3ccccc3)CC2)[nH]c(=O)n1C1CCCCC1	72	88	77	87	27*
COC(=O)Nc1ccc(S(=O)(=O)N2CCCc3ccccc32)cc1	51	14	15	53	18*
C=CCn1c(SCC(=O)c2[nH]c(C)c(C(=O)OCC)c2C)nc2scc(-c3ccc(OC)c(OC)c3)c2c1=O	.	1.0*	0.8*	.	.
CN(C)c1ccc(/C=N/c2cc(-c3ccccc3)nn2-c2ccccc2)cc1	.	85	78	.	.
Cc1cccc(NC(=O)c2ccc(N(C)C3CCCCC3)c([N+](=O)[O-])c2)n1	.	62	52	.	.
NC(=S)N/N=C\c1ccc(-c2cccc(Cl)c2Cl)o1	22*	55	63	68	45
Cc1cc(C(=O)c2ccccc2)c(NC(=O)CN2CCOCC2)s1	.	95	97	.	.
O=C(CCC(=O)N1CCN(S(=O)(=O)c2ccc(Cl)cc2)CC1)Nc1cccc(Br)c1	.	89	90	.	.
Nc1cccc(C(=O)Nc2ccc3nc(-c4cccnc4)[nH]c3c2)c1	110	97	94	113	66
CCC(CO)NCc1cc(OC)c(OCC(=O)NCCc2ccccc2)cc1Br (stereo not drawn)	.	95	99	.	.
COc1ccccc1C(=O)Oc1ccc2c(c1)O/C(=C\c1ccncc1)C2=O	.	66	54	.	.
Cc1ccc(NC(=O)NNc2cccc(Cl)n2)cc1	.	95	102	.	.
COc1ccc(-c2c[n+]3c4n2CCCCC4=C(c2ccccc2)C3)cc1	47	3.8*	3.5*	36*	48
C=CCN(CC=C)CC(O)CN(c1cc([N+](=O)[O-])ccc1OC)S(=O)(=O)c1ccccc1 (stereo not drawn)	.	79	83	.	.
O=[N+]([O-])c1ccc(NC(=S)NCCc2ccc(Cl)cc2)cc1	.	3.5*	2.9*	.	.
Nc1nnc(SCc2ccc(Cl)cc2)s1	98	0.8*	0.8*	107	100
CN(C)CCNC(=O)/C(=C/c1ccc(-c2cccc(Cl)c2)o1)NC(=O)c1ccccc1	.	1.6*	1.6*	.	.
SMILES	HUVEC inhibit	bCat KO growth	PTEN del growth	Lung fibro prol	H69AR inhibit
CS(=O)(=O)N1CCc2cc(-c3csc(NC(=O)Cc4ccccc4)n3)ccc21	84	14	13	101	79
O=C(COC(=O)c1n[nH]c2ccccc12)NC(=O)NC1CCCC1	98	97	105	102	92
COc1ccccc1OCCN1CSC(=S)N(C)C1	.	4.0*	5	.	.
CCN(CCNC(=O)C1CCCN(Cc2nc(-c3ccc(OC)cc3)oc2C)C1)c1ccccc1 (stereo not drawn)	4.7*	13	13	.	32*
COC(=O)c1nn(-c2ccccc2)nc1-c1nn(-c2ccccc2)nc1C(=O)OC	88	90	84	91	26*
CCc1ccc(NC(=O)CNS(=O)(=O)c2c(C)noc2C)cc1	.	88	95	.	.
Cn1c(O)c(C(C#N)=C2N=c3ccccc3=N2)c2ccccc21	50	86	74	74	14*
Cc1ccc(C)c(Sc2ccc(NC(=O)CCl)cc2)c1	.	17	14	.	.
CCCCCN=Cc1c(C)[nH]n(-c2nc3ccccc3s2)c1=O	13*	17	16	29*	6.4*
CCOC(=O)c1cnc(SCc2nc(N)nc(Nc3ccc(C)cc3)n2)nc1N	97	43	41	76	35*
